Laboratory results from article PMC4277207 (ChemMedChem, 2014).
Read-outs that look alike come from different tables or passages of the source.

What was measured:
[1] = tested on: D2-like receptor (D2, D3, and D4); test: [3H]spiperone binding assay, rat striatal; details: ratio of Ki values, rat brain preparation
How it was run: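 The D2-like assay used [3H]spiperone at 0.2 nM on caudate-putamen membranes at 1.5 mg o.w.w./mL, in agonist-optimised Tris-HCl/KCl/MgCl2/CaCl2 buffer at pH 7.4. Nonspecific binding was set with 1 μM (+)-butaclamol, and KD was 0.4 nM. For two-site curves, the high-affinity Ki is reported. […] Values are means of 3–6 determinations.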

[2] = tested on: D1-like receptor (D1 and D5); test: [3H]SCH 23390 binding assay, rat striatal membranes; details: ratio of Ki values, rat brain preparation
[3] = target: human D3 receptor (Homo sapiens, UniProt P35462); format: cell-based; details: hD3-transfected CHOp cells, mitogenesis; for IC50: read-out: Agonist activity: IC50, mean ± SEM of 3–6 determinations
Sequence of human D3 receptor (P35462 whole entry): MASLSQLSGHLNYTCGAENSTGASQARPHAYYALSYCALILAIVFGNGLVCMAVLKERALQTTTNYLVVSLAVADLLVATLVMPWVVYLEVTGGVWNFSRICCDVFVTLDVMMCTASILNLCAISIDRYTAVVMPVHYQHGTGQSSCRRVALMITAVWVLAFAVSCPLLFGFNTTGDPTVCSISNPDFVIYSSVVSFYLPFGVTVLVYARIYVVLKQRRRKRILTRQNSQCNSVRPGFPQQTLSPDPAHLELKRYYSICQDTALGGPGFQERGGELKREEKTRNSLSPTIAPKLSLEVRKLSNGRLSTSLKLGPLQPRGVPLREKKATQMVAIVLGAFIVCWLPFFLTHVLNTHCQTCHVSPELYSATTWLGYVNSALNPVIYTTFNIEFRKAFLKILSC

[4] = format: in vitro ADME

| Structure (SMILES) | Selectivity D2-like/D3 [1] | Selectivity D1-like/D3 [2] | further results |
| --- | --- | --- | --- |
| CCCN(CC[C@]1(O)C[C@H](NS(=O)(=O)c2ccccc2OC)C1)[C@H]1CCc2nc(N)sc2C1 (relative stereo) [Compound 25, N-(cis-3-(2-(((S)-2-Amino-4,5,6,7-tetrahydrobenzo[d]thiazol-6-yl)(propyl)amino)-ethyl)-3-hydroxycyclobutyl)-2-methoxybenzenesulfonamide] | 75 | 800 | – |
| CCCN(CCC1(O)CC(NC(=O)c2ccc(Cl)cc2)C1)[C@H]1CCc2nc(N)sc2C1 (stereo in doubt) [Compound 14, N-(cis-3-(2-(((S)-2-Amino-4,5,6,7-tetrahydrobenzo[d]thiazol-6-yl)(propyl)amino)-ethyl)-3-hydroxycyclobutyl)-4-chlorobenzamide] | 157 | 9,751 | – |
| CCCN(CCC1(O)CC(NS(=O)(=O)c2ccc(OC)cc2)C1)[C@H]1CCc2nc(N)sc2C1 (stereo in doubt) [Compound 27, N-(cis-3-(2-(((S)-2-Amino-4,5,6,7-tetrahydrobenzo[d]thiazol-6-yl)(propyl)amino)-ethyl)-3-hydroxycyclobutyl)-4-methoxybenzenesulfonamide] | 65 | 1,631 | – |
| CCCN(CCC1(O)CC(NC(=O)c2ccc(F)cc2)C1)[C@H]1CCc2nc(N)sc2C1 (stereo in doubt) [Compound 17, N-(cis-3-(2-(((S)-2-Amino-4,5,6,7-tetrahydrobenzo[d]thiazol-6-yl)(propyl)amino)-ethyl)-3-hydroxycyclobutyl)-4-fluorobenzamide] | 412 | 56,180 | – |
| CCCN(CCC1(O)CC(NS(=O)(=O)c2ccc(F)c(F)c2)C1)[C@H]1CCc2nc(N)sc2C1 (stereo in doubt) [Compound 35, N-(cis-3-(2-(((S)-2-Amino-4,5,6,7-tetrahydrobenzo[d]thiazol-6-yl)(propyl)amino)-ethyl)-3-hydroxycyclobutyl)-3,4-difluorobenzenesulfonamide] | 19 | 24,516 | – |
| CCCN(CCC1(O)CC(NC(=O)c2ccccc2)C1)[C@H]1CCc2nc(N)sc2C1 (stereo in doubt) [Compound 11, N-(cis-3-(2-(((S)-2-Amino-4,5,6,7-tetrahydrobenzo[d]thiazol-6-yl)(propyl)amino)-ethyl)-3-hydroxycyclobutyl)benzamide] | 301 | 2,662 | – |
| CCCN(CCC1(O)CC(NS(=O)(=O)c2ccc(F)c(Cl)c2)C1)[C@H]1CCc2nc(N)sc2C1 (stereo in doubt) [Compound 34, N-(cis-3-(2-(((S)-2-Amino-4,5,6,7-tetrahydrobenzo[d]thiazol-6-yl)(propyl)amino)-ethyl)-3-hydroxycyclobutyl)-3-chloro-4-fluorobenzenesulfonamide] | 1,052 | 18,217 | % of Stimulation compared to Quinpirole as the standard agonist [3]: 100%; functional activity at the human D3 receptor (agonist character) [3]: full D3 agonists; IC50 [3]: 26 ± 4.1 nM |
| CCCN(CC[C@]1(O)C[C@@H](NS(=O)(=O)c2ccc(F)cc2)C1)[C@H]1CCc2nc(N)sc2C1 (relative stereo) [Compound 33, N-(cis-3-(2-(((S)-2-Amino-4,5,6,7-tetrahydrobenzo[d]thiazol-6-yl)(propyl)amino)-ethyl)-3-hydroxycyclobutyl)-4-fluorobenzenesulfonamide] | 414 | 53,684 | % of Stimulation compared to Quinpirole as the standard agonist [3]: 100%; functional activity at the human D3 receptor (agonist character) [3]: full D3 agonists; IC50 [3]: 17 ± 4.4 nM |
| CCCN(CC[C@]1(O)C[C@@H](NS(=O)(=O)c2cccc(Cl)c2)C1)[C@H]1CCc2nc(N)sc2C1 (relative stereo) [Compound 29, N-(cis-3-(2-(((S)-2-Amino-4,5,6,7-tetrahydrobenzo[d]thiazol-6-yl)(propyl)amino)-ethyl)-3-hydroxycyclobutyl)-3-chlorobenzenesulfonamide] | 28 | 27,200 | – |
| CCCN(CC[C@]1(O)C[C@@H](NS(=O)(=O)c2ccccc2Cl)C1)[C@H]1CCc2nc(N)sc2C1 (relative stereo) [Compound 28, N-(cis-3-(2-(((S)-2-Amino-4,5,6,7-tetrahydrobenzo[d]thiazol-6-yl)(propyl)amino)-ethyl)-3-hydroxycyclobutyl)-2-chlorobenzenesulfonamide] | 485 | 160,847 | – |
| CCCN(CC[C@]1(O)C[C@H](NC(=O)c2cccc(Cl)c2)C1)[C@H]1CCc2nc(N)sc2C1 (relative stereo) [Compound 13, N-(cis-3-(2-(((S)-2-Amino-4,5,6,7-tetrahydrobenzo[d]thiazol-6-yl)(propyl)-amino)ethyl)-3-hydroxycyclobutyl)-3-chlorobenzamide] | 175 | 49,482 | – |
| CCCN(CC[C@]1(O)C[C@@H](NC(=O)c2cccc(F)c2)C1)[C@H]1CCc2nc(N)sc2C1 (relative stereo) [Compound 16, N-(cis-3-(2-(((S)-2-Amino-4,5,6,7-tetrahydrobenzo[d]thiazol-6-yl)(propyl)amino)-ethyl)-3-hydroxycyclobutyl)-3-fluorobenzamide] | 138 | 29,789 | – |
| CCCN(CCC1(O)CC(NC(=O)c2ccccc2Cl)C1)[C@H]1CCc2nc(N)sc2C1 (stereo in doubt) [Compound 12, N-(cis-3-(2-(((S)-2-Amino-4,5,6,7-tetrahydrobenzo[d]thiazol-6-yl)(propyl)amino)-ethyl)-3-hydroxycyclobutyl)-2-chlorobenzamide] | 117 | 80,161 | – |
| CCCN(CCC1(O)CC(NC(=O)c2ccc(OC)cc2)C1)[C@H]1CCc2nc(N)sc2C1 (stereo in doubt) [Compound 20, N-(cis-3-(2-(((S)-2-Amino-4,5,6,7-tetrahydrobenzo[d]thiazol-6-yl)(propyl)amino)-ethyl)-3-hydroxycyclobutyl)-4-methoxybenzamide] | 3,779 | 61,143 | t1/2 in human liver microsomes [4]: >1 h; Percentage remaining of compounds in human liver microsomes ([4]; 0 h): 100%; Percentage remaining of compounds in human liver microsomes ([4]; 5 min): 97.7%; Percentage remaining of compounds in human liver microsomes ([4]; 10 min): 94.1%; Percentage remaining of compounds in human liver microsomes ([4]; 0.25 h): 94.0%; Percentage remaining of compounds in human liver microsomes ([4]; 0.5 h): 85.5%; Percentage remaining of compounds in human liver microsomes ([4]; 1 h): 76.7% |
| CCCN(CCC1(O)CC(NS(=O)(=O)c2ccccc2F)C1)[C@H]1CCc2nc(N)sc2C1 (stereo in doubt) [Compound 31, N-(cis-3-(2-(((S)-2-Amino-4,5,6,7-tetrahydrobenzo[d]thiazol-6-yl)(propyl)amino)-ethyl)-3-hydroxycyclobutyl)-2-fluorobenzenesulfonamide] | 614 | 109,000 | – |
| CCCN(CCC1(O)CC(NS(=O)(=O)c2ccccc2)C1)[C@H]1CCc2nc(N)sc2C1 (stereo in doubt) [Compound 24, N-(cis-3-(2-(((S)-2-Amino-4,5,6,7-tetrahydrobenzo[d]thiazol-6-yl)(propyl)amino)-ethyl)-3-hydroxycyclobutyl)benzenesulfonamide] | 42 | 30,000 | – |
| CCCN(CCC1(O)CC(NC(=O)c2ccccc2OC)C1)[C@H]1CCc2nc(N)sc2C1 (stereo in doubt) [Compound 19, N-(cis-3-(2-(((S)-2-Amino-4,5,6,7-tetrahydrobenzo[d]thiazol-6-yl)(propyl)amino)-ethyl)-3-hydroxycyclobutyl)-2-methoxybenzamide] | 160 | 44,500 | – |
| CCCN(CCC1(O)CC(NS(=O)(=O)c2cccc(OC)c2)C1)[C@H]1CCc2nc(N)sc2C1 (stereo in doubt) [Compound 26, N-(cis-3-(2-(((S)-2-Amino-4,5,6,7-tetrahydrobenzo[d]thiazol-6-yl)(propyl)amino)-ethyl)-3-hydroxycyclobutyl)-3-methoxybenzenesulfonamide] | 98 | 22,812 | – |
| CCCN(CCC1(O)CC(NS(=O)(=O)c2cccc(F)c2)C1)[C@H]1CCc2nc(N)sc2C1 (stereo in doubt) [Compound 32, N-(cis-3-(2-(((S)-2-Amino-4,5,6,7-tetrahydrobenzo[d]thiazol-6-yl)(propyl)amino)-ethyl)-3-hydroxycyclobutyl)-3-fluorobenzenesulfonamide] | 91 | 97,500 | – |
| CCCN(CCC1(O)CC(NC(=O)c2ccc(-c3noc(C)n3)cc2)C1)[C@H]1CCc2nc(N)sc2C1 (stereo in doubt) [Compound 22, N-(cis-3-(2-(((S)-2-amino-4,5,6,7-tetrahydrobenzo[d]thiazol-6-yl)(propyl)amino)-ethyl)-3-hydroxycyclobutyl)-4-(5-methyl-1,2,4-oxadiazol-3-yl)benzamide] | 15,208 | 20,000 | – |
| CCCN(CCC1(O)CC(NS(=O)(=O)c2ccc(Cl)cc2)C1)[C@H]1CCc2nc(N)sc2C1 (stereo in doubt) [Compound 30, N-(cis-3-(2-(((S)-2-Amino-4,5,6,7-tetrahydrobenzo[d]thiazol-6-yl)(propyl)amino)-ethyl)-3-hydroxycyclobutyl)-4-chlorobenzenesulfonamide] | 205 | 17,654 | – |
| CCCN(CCC1(O)CC(NC(=O)c2ccc3ccccc3c2)C1)[C@H]1CCc2nc(N)sc2C1 (stereo partly shown) [Compound 3] | – | – | Percentage remaining of compounds in human liver microsomes ([4]; 0 h): 100%; Percentage remaining of compounds in human liver microsomes ([4]; 5 min): 79.2%; Percentage remaining of compounds in human liver microsomes ([4]; 10 min): 49.9%; Percentage remaining of compounds in human liver microsomes ([4]; 0.25 h): 34.9%; Percentage remaining of compounds in human liver microsomes ([4]; 0.5 h): 11.7%; Percentage remaining of compounds in human liver microsomes ([4]; 1 h): 2.1% |
